2 molecules from ChEMBL document CHEMBL1139543, “Antineoplastic agents. 445. Synthesis and evaluation of structural modifications of (Z)- and (E)-combretastatin A-41” (J Med Chem, 2005) can be followed below.

One assay concerns SK-N-SH. Briefly: Growth inhibition against human neuroblastoma cell line (SK-N-SH). It counts as functional.
The test system of another assay is Neisseria gonorrhoeae. Briefly: Minimum inhibitory concentration against Neisseria gonorrhoeae was determined in the disk diffusion assay; value ranges from 50-100 ug/disk. It counts as functional. For orientation: In agar diffusion tests the substance spreads into inoculated agar from a disc or well.
The test system of a further assay is P388. Briefly: Effective dose against murine P388 leukemia cell line. The format is functional. The conditions noted are these: Mus musculus, read-out: ED50 (the source's name).
Another assay relates to BXPC-3. In words: Growth inhibition against human pancreas carcinoma cell line (BxPC-3). The format is functional.
Another assay deals with Enterococcus faecalis. In words: Minimum inhibitory concentration against Enterococcus faecalis was determined in the disk diffusion assay value ranges from 50-100 ug/disk. It counts as functional.
The next assay concerns DU-145. Briefly: Growth inhibition against human prostate cell line (DU-145). It counts as functional.
In another assay the test system is SW-1736. In words: Growth inhibition against human thyroid cell line( SW 1736). It counts as functional.
For the next assay, the system named is NCI-H460. In words: Growth inhibition against human lung-NSC NCI-H460 cell line. It counts as functional.
Assay [1] has as its system Micrococcus luteus. In words: Minimum inhibitory concentration against Micrococcus luteus was determined in the disk diffusion assay. The format is functional.
Assay [2] has as its system Staphylococcus aureus. In words: Minimum inhibitory concentration against Staphylococcus aureus was determined in the disk diffusion assay; value ranges from 25-50 ug/disk. The format is functional.
A further assay deals with Tubulin beta-1 chain (Homo sapiens, UniProt Q9H4B7). Briefly: Inhibition of tubulin polymerization upon incubation for 20 min at 30 degree C. The essentials: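 Purified tubulin at 10 µM (1.0 mg/mL) in 0.8 M monosodium glutamate, pH 6.6, with 4% (v/v) DMSO and varying compound concentrations. Preincubated 15 min at 37 °C, chilled on ice, then GTP (0.4 mM) added. Warmed from 0 °C to 30 °C, and assembly followed 20 min by turbidity at 350 nm. IC50 interpolated; at least two determinations; SD reported.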

In the next assay the test system is FaDu. In words: Growth inhibition against human pharynx FADU cell line. It counts as functional.
For assay [3], the system named is Micrococcus luteus. In words: Minimum inhibitory concentration against Micrococcus luteus was determined in the disk diffusion assay; value ranges from 12.5-25 ug/disk. The format is functional.
Assay [4] relates to Staphylococcus aureus. Briefly: Minimum inhibitory concentration against Staphylococcus aureus was determined in the disk diffusion assay; value ranges from 50-100 ug/disk. It counts as functional.

pIC50: −log10 of the molar value.

Sequence of Tubulin beta-1 chain (Q9H4B7 whole entry): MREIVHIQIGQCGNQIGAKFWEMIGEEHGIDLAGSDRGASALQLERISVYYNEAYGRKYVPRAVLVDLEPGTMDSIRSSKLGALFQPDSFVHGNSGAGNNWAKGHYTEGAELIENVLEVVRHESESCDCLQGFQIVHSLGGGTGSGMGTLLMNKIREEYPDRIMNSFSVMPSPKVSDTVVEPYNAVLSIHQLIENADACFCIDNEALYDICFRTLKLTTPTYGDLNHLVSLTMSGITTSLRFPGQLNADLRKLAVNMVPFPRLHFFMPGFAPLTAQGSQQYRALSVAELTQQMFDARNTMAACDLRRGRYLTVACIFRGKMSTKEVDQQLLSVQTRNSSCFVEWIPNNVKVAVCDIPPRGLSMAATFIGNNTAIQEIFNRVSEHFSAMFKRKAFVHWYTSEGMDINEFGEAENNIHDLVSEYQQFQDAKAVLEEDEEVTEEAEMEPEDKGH

Take `CCN(CC)CCOc1cc(/C=C\c2cc(OC)c(OC)c(OC)c2)ccc1OC.Cl`: the GI50 (commonly the concentration giving 50% growth inhibition) was 1.5 µg/mL with SK-N-SH; greater than 10 µg/mL in the assay with BXPC-3; 3.4 µg/mL in the assay with DU-145; 1.1 µg/mL in the assay on SW-1736; 3.3 µg/mL in the assay with NCI-H460; 1.1 µg/mL with FaDu. Also, the MIC is on record as 100 ug/disk in the assay on Neisseria gonorrhoeae, 100 ug/disk against Enterococcus faecalis, less than 6.25 ug/disk against Micrococcus luteus [1] and 50 ug/disk in the assay on Staphylococcus aureus [2]. Moreover, in the assay with P388, the EC50 turned out to be 0.255 µg/mL. For the same molecule, on Tubulin beta-1 chain, the pIC50 (in general, −log10 of the IC50, conventionally taken in molar units) is less than 4.40.

Consider `COc1ccc(/C=C\c2cc(OC)c(OC)c(OC)c2)cc1OCCN1CCCC1.Cl`, for which the GI50 with SK-N-SH was determined as 0.22 µg/mL; in the assay on BXPC-3 it was 2 µg/mL; in the assay with DU-145, 0.35 µg/mL; in the assay with SW-1736, 0.6 µg/mL; with NCI-H460, 0.34 µg/mL; in the assay with FaDu, 0.49 µg/mL. In addition, in the assay with P388, the EC50 was determined as 0.421 µg/mL. In addition, the pIC50 at Tubulin beta-1 chain was less than 4.40. Further, the MIC in the assay with Micrococcus luteus [3] came to 25 ug/disk; with Staphylococcus aureus [4], 100 ug/disk.
